Calls of active or inactive are those of the source. The rule behind the calls is not given here.

Test [1] in a line: Antiproliferative activity against human WI38 cells after 72 hrs by MTT assay. The format is cell-based. The settings on record: WI-38, 72 h. The method, boiled down:
(§1)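 Monolayers in DMEM with 10% FBS, 2 mM L-glutamine, penicillin/streptomycin, 37 °C, 5% CO2. Seeded at 3 × 10³ to 6 × 10³ cells/well on day 0. Agents added the next day in five 10-fold dilutions (10^-8–10^-4 mol/L), with a DMSO solvent control (max 0.25%). MTT read at 570 nm after 72 h. Quadruplicate points, three experiments. IC50 is the concentration giving 50% growth inhibition.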
(In general: Tetrazolium dyes change colour on reduction, which living cells bring about.)

The test system of test [2] is HeLa. Put plainly: Antiproliferative activity against human HeLa cells after 72 hrs by MTT assay. The format is functional, cell-based. In outline:
as §1

Test [3] has as its system MIA PaCa-2. Put plainly: Antiproliferative activity against human MIAPaCa2 cells after 72 hrs by MTT assay. It counts as functional, cell-based. The conditions noted are these: MIA PaCa-2, 72 h. The method, boiled down:
as §1

The subject of test [4] is SW-620. Put plainly: Antiproliferative activity against human SW620 cells after 72 hrs by MTT assay. It counts as functional, cell-based. The conditions noted are these: SW-620, 72 h. In outline: as §1
Test [5] relates to MCF7. In words: Antiproliferative activity against human MCF7 cells after 72 hrs by MTT assay. The format is functional, cell-based. The conditions noted are these: MCF7, 72 h. The method, boiled down: as §1
The subject of test [6] is NCI-H460. In words: Antiproliferative activity against human H460 cells after 72 hrs by MTT assay. The format is functional, cell-based. The conditions noted are these: NCI-H460, 72 h. The method, boiled down: as §1
Test [7] concerns HEp-2. In words: Antiproliferative activity against human Hep2 cells after 72 hrs by MTT assay. The format is functional, cell-based. The settings on record: HEp-2, 72 h. The method, boiled down: as §1
In test [8] the test system is NCI-H460. In words: Cell cycle arrest in human H460 cells assessed as reduction of percentage of cells in S phase at 5 to 50 uM after 24 hrs using propidium iodide staining by FACS. The format is functional, cell-based. The method, boiled down:
(§2)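 H 460 cells seeded at 2 × 10⁵/well and treated after overnight incubation with 5, 10 or 50 µM for 24 or 48 h. Attached and floating cells were pooled, fixed in 70% ethanol, treated with 0.2 µg/µL RNase A (37 °C, 15 min) and stained with 50 µg/mL propidium iodide. Flow cytometry counted 20000 events, in duplicate across two independent experiments.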
On the technique in general: Flow cytometry measures light scatter and fluorescence of single cells or particles in a stream.

Test [9] concerns NCI-H460. Put plainly: Cell cycle arrest in human H460 cells assessed as reduction of percentage of cells in S phase at 5 to 50 uM after 48 hrs using propidium iodide staining by FACS. It counts as functional, cell-based. In outline: as §2
Test [10] concerns NCI-H460. In words: Cell cycle arrest in human H460 cells assessed as increase in percentage of cells in sub-G1 phase at 5 to 50 uM after 24 hrs using propidium iodide staining by FACS. It counts as functional, cell-based. In outline: as §2
Test [11] has as its system NCI-H460. Put plainly: Cell cycle arrest in human H460 cells assessed as increase in percentage of cells in sub-G1 phase at 5 to 50 uM after 48 hrs using propidium iodide staining by FACS. The format is functional, cell-based. In outline:
as §2

For test [12], the system named is NCI-H460. In words: Induction of apoptosis in human H460 cells assessed as late apoptotic cells at 10 uM after 48 hrs using annexin V staining by FACS. It counts as functional. The method, boiled down: (§3)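 H 460 cells seeded at 2 × 10⁵/well and exposed for 48 h (5, 10 or 50 µM) against a vehicle control. Floating and attached cells were pooled and washed in binding buffer (10 mM HEPES, 140 mM NaCl, 2.5 mM CaCl2, pH 7.4). They were stained 20 min with annexin V Alexa Fluor 488 and 1 µg/mL 7-AAD, then read by flow cytometry. Quadrants: viable, early apoptotic, late apoptotic.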

The subject of test [13] is NCI-H460. Put plainly: Induction of apoptosis in human H460 cells assessed as early apoptotic cells at 10 uM after 48 hrs using annexin V staining by FACS. The format is functional. The method, boiled down:
as §3

The subject of test [14] is NCI-H460. Put plainly: Induction of apoptosis in human H460 cells assessed as viable cells at 10 uM after 48 hrs using annexin V staining by FACS. It counts as functional. The conditions noted are these: NCI-H460, 48 h, read-out: Activity. In outline: as §3
Test [15] concerns NCI-H460. In words: Induction of apoptosis in human H460 cells assessed as late apoptotic cells after 48 hrs using annexin V staining by FACS. It counts as functional, cell-based. In outline:
as §3

Test [16] concerns NCI-H460. In words: Induction of apoptosis in human H460 cells assessed as early apoptotic cells after 48 hrs using annexin V staining by FACS. The format is functional, cell-based. In outline: as §3
Test [17] has as its system NCI-H460. In words: Induction of apoptosis in human H460 cells assessed as viable cells after 48 hrs using annexin V staining by FACS. The format is functional, cell-based. The method, boiled down: as §3

For orientation: IC50 means the concentration at which inhibition is half-maximal. Lower therefore signals greater potency. Consider `CC(C)NC(=N)c1ccc2nc(NC(=O)c3ccc(F)cc3)sc2c1`, for which the IC50 in test [1] was > 100 µM; in test [2], 13 µM; in test [3], 32 µM; in [4], 35 µM; in [5], 13 µM; in test [6], 22 µM.

Turning to `c1cnc(Nc2nc3ccc(C4=NCCN4)cc3s2)nc1`, the IC50 turned out to be 1.7 µM in [1]; 1.4 µM in test [2]; 1.8 µM in test [3]; 1.7 µM in [4]; 1.7 µM in test [5]; 1.6 µM in [6].

In the case of `CC(C)NC(=N)c1ccc(Nc2nc3ccc(C(=N)NC(C)C)cc3s2)cc1`, the 50% inhibitory concentration (IC50) in test [1] was determined as 92 µM; in test [2], 18 µM; in test [3] it was 30 µM; in [4] it was 18 µM; in test [5], 6 µM; in test [6], 16 µM.

Take `N#Cc1ccc(Nc2nc3ccc(C#N)cc3s2)cc1`: the concentration for half-maximal inhibition (IC50) in test [1], in [7], in [2], in [3], in test [4] and in test [5] was > 10 µM in each case.

As for `CC(C)NC(=N)c1ccc2nc(NC(=O)c3ccccc3)sc2c1`, the IC50 in test [1] was > 100 µM; in test [2], 16 µM; in test [3], 38 µM; in test [4], 30 µM; in test [5], 22 µM; in test [6], 15 µM.

For `Cc1cccc(Nc2nc3ccc(C4=NCCN4)cc3s2)n1.Cl.Cl`, the IC50 in test [1], in test [2], in test [3], in test [4], in [5] and in [6] was 2 µM throughout. In addition, the result in [8], in [9], in test [10] and in test [11] was Active. The Activity in test [12] is 5.58%; in test [13], 24.05%; in test [15] it was “Dose-dependent effect”; in test [16], “Dose-dependent effect”; in [17], “Dose-dependent effect”. In test [14], the viability at 10 µM worked out at 67.7%.

As for `Clc1ccc(Nc2nc3ccc(C4=NCCN4)cc3s2)nc1`, the IC50 turned out to be 1 µM in test [1]; 1 µM in test [2]; 1.6 µM in test [3]; 1.3 µM in test [4]; 1.4 µM in test [5]; 1.5 µM in [6].

`CC(C)NC(=N)c1ccc2nc(Nc3ccc(Cl)cn3)sc2c1`: the IC50 stood at 17 µM in [1]; 9 µM in [2]; 12 µM in [3]; 13 µM in test [4]; 5 µM in test [5]; 15 µM in test [6].

Regarding `N#Cc1ccc2nc(Nc3ncccn3)sc2c1`, the IC50 in test [1] was ≥ 10 µM; in test [7] it was 5 µM; in [2], 5 µM; in [3], 3 µM; in test [4] it was 9 µM; in test [5], 7 µM.

For the compound `CC(C)NC(=N)c1ccc2nc(Nc3ncccn3)sc2c1`, the IC50 in test [1] is 75 µM; in test [2] it was 7 µM; in test [3], 11 µM; in [4], 15 µM; in test [5], 13 µM; in test [6] it was 5 µM.

Consider `Cc1cccnc1Nc1nc2ccc(C#N)cc2s1`, for which the IC50 in test [1] was 2.3 µM; in [7], > 10 µM; in test [2] it was > 10 µM; in test [3], 3 µM; in [4], 3 µM; in test [5], > 10 µM.

In the case of `Cc1ccc(Nc2nc3ccc(C4=NCCN4)cc3s2)nc1.Cl.Cl`, the IC50 came to 6 µM in test [1]; 2 µM in test [2]; 2 µM in test [3]; 1 µM in test [4]; 2 µM in test [5]; 2 µM in test [6]. Further, the outcome in test [8] and in test [9] was Active. The Activity in test [12] was 2.3%; in [13], 6.98%; in test [15], “Dose-dependent effect”; in test [16] it was “Dose-dependent effect”; in test [17], “Dose-dependent effect”. In addition, the viability at 10 µM in [14] turned out to be 89%.

As to `Cc1cccnc1Nc1nc2ccc(C3=NCCN3)cc2s1`, the 50% inhibitory concentration (IC50) in [2] worked out at 3 µM; in test [3], 3 µM; in test [4], 2 µM; in [5], 2 µM; in test [6] it was 2 µM.

Turning to `Cc1ccc(Nc2nc3ccc(C#N)cc3s2)nc1`, the IC50 in test [1] is 4 µM; in test [7], > 10 µM; in test [2], 9 µM; in test [3], 5 µM; in test [4], > 10 µM; in [5], > 10 µM.

As for `Cc1ccnc(Nc2nc3ccc(C#N)cc3s2)c1`, the IC50 in test [1] is ≥ 10 µM; in test [7], 7 µM; in [2], 3 µM; in test [3], 4 µM; in test [4], 4 µM; in test [5] it was > 10 µM.

For the compound `Cc1cccc(Nc2nc3ccc(C#N)cc3s2)n1`, the IC50 in test [1] is > 10 µM; in test [7], > 10 µM; in test [2], 8 µM; in test [3] it was 6 µM; in test [4], 4 µM; in test [5], 8 µM.

Turning to `N#Cc1ccc2nc(Nc3ccc(Cl)cn3)sc2c1`, the IC50 in [1] is > 10 µM; in test [7], > 10 µM; in [2], > 10 µM; in test [3], 6 µM; in test [4] it was ≥ 10 µM; in test [5], 10 µM.

Consider `CC(C)NC(=N)c1ccc2nc(NC(=O)c3ccccc3Cl)sc2c1`, for which the IC50 in [1] stood at 61 µM; in [2], 23 µM; in [3] it was 45 µM; in test [4], 45 µM; in test [5] it was 16 µM; in [6] it was 59 µM.

Turning to `CC(C)NC(=N)c1ccc(C(=O)Nc2nc3ccccc3s2)cc1`, the IC50 in test [1] amounted to 16 µM; in test [2] it was 9 µM; in test [3], 17 µM; in test [4], 17 µM; in test [5], 13 µM; in [6], 16 µM.

Turning to `Cc1cccnc1Nc1nc2ccc(C(=N)NC(C)C)cc2s1`, the IC50 came to 14 µM in test [1]; 5 µM in test [2]; 3 µM in test [3]; 5 µM in test [4]; 2 µM in test [5]; 2 µM in test [6].

Consider `Cc1ccnc(Nc2nc3ccc(C(=N)NC(C)C)cc3s2)c1`, for which the IC50 was 12.5 µM in [1]; 4 µM in [2]; 3 µM in test [3]; 3 µM in test [4]; 2 µM in test [5]; 2 µM in [6].
